# Test results as given in ChEMBL document CHEMBL1144684, “Evaluation of a series of naphthamides as potent, orally active vascular endothelial growth factor receptor-2 tyrosine kinase inhibitors” (J Med Chem, 2008).
# pIC50: −log10 of the molar value. Active and inactive are the calls of the source. The rule behind the calls is not given here.
# Columns and labels:
# [1] = Oral bioavailability in Sprague-Dawley rat at 2 mg/kg; type: ADME, organism-based; details: in vivo
# How it was run: (§1)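 Male Sprague–Dawley rats dosed iv at 0.5 mg/kg as DMSO solution or po at 2 mg/kg as suspension in 100% OraPlus. Serial jugular blood, plasma LC-MS/MS quantitation, noncompartmental analysis.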
# Calu-6 (Homo sapiens) [2] = experiment: Antitumor activity in human Calu6 cell xenografted CD1 nu/nu mouse assessed as inhibition of tumor growth at 60 mg/kg, po qd for 14 days; details: Calu-6, po, 336 h, read-out: TGI
# [3] = Protein binding in cynomolgus monkey plasma; type: ADME, cell-free, Macaca fascicularis; details: read-out: PPB (converted)
# [4] = Cmax in VEGF-soaked disk implanted in Sprague-Dawley rat; type: ADME, organism-based; details: in vivo
# [5] = AUC (0 to 24 hrs) in mouse at 10 mg/kg, po; type: ADME, organism-based; set-up: time < 24 hr, dose 10 mg/kg, route oral; details: plasma
# How it was run: (§2)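 Compound given iv and po as single doses; vehicles: mouse iv PEG 400, po OraPlus; dog iv DMSO, po 1% Tween-80/2% HPMC/97% water; cynomolgus iv propylene glycol, po suspension.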
# [6] = Volume of distribution at steady state in Sprague-Dawley rat at 0.5 mg/kg, iv; type: ADME, organism-based; set-up: dose 0.5 mg/kg, route intravenous; details: in vivo, read-out: Vdss; how it was run: as §1
# [7] = Mean residence time in mouse at 2 mg/kg, iv; type: ADME, organism-based; set-up: dose 2 mg/kg, route intravenous; details: in vivo
# How it was run: (§3)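 Intravenous dosing of male/unspecified animals per species; vehicles: mouse 2 mg/kg in Peg 400, dog 0.5 mg/kg in DMSO, cynomolgus monkey 0.5 mg/kg in propylene glycol. Parameters from plasma concentration–time data by noncompartmental analysis.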
# [8] = Half life in Sprague-Dawley rat at 0.5 mg/kg, iv; type: ADME, organism-based; set-up: dose 0.5 mg/kg, route intravenous; details: in vivo
# How it was run: (§4)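 Male Sprague–Dawley rats dosed iv via femoral vein as DMSO solution (1 or 0.5 mg/kg) or po by gavage as OraPlus suspension (pH 2.0–2.2 with methanesulfonic acid; 10 or 2 mg/kg). Serial jugular blood over 12–24 h; plasma acetonitrile precipitation, LC-MS/MS (MRM) with internal standard; noncompartmental parameters.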
# [9] = target: Mast/stem cell growth factor receptor Kit (Homo sapiens) (UniProt P10721); experiment: Inhibition of c-Kit
# Mast/stem cell growth factor receptor Kit (Homo sapiens), sequence (P10721 whole entry): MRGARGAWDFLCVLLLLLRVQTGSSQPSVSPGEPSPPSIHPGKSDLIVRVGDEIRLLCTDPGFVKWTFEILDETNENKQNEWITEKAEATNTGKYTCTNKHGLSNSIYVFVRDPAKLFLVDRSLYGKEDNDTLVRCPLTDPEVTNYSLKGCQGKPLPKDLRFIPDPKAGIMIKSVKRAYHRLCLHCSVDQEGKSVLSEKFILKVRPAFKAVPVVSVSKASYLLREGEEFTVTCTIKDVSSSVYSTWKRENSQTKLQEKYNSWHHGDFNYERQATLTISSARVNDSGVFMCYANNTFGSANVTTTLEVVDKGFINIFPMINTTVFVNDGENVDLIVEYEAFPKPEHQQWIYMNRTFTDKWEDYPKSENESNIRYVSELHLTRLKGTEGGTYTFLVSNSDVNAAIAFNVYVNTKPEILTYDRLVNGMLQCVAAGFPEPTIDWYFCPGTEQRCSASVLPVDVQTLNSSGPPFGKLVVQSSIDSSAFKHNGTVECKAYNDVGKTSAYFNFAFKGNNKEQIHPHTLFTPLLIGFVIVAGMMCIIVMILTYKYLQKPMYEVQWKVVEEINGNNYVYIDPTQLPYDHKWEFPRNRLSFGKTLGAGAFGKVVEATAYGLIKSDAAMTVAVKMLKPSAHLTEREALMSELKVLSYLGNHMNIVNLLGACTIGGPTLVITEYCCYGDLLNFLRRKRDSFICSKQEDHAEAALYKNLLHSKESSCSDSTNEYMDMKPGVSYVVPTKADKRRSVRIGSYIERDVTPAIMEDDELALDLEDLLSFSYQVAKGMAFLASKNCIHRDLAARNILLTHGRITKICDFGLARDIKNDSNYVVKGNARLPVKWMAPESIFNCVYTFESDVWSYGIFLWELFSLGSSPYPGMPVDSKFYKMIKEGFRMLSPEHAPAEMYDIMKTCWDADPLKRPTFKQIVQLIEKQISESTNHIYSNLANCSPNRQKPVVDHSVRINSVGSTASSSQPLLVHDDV
# Liver microsomes [10] = experiment: Metabolic stability assessed as covalent binding in absence of NADPH in rat liver microsomes at 10 uM after 1 hr; type: ADME, Microsome
# How it was run: (§5)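 14C-labelled compound at 10 µM with human or rat liver microsomes (1 mg/mL) in 0.1 M potassium phosphate pH 7.4, with or without 1 mM NADPH and 1 mM glutathione, 60 min; quenched with ice-cold acetonitrile. Pellet washed with 80% methanol and ethanol/ether, solubilized, protein by BCA, radioactivity by scintillation counting.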
# [11] = Oral bioavailability in dog at 0.5 mg/kg, po; type: ADME, organism-based, Canis lupus familiaris; details: in vivo
# How it was run: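 Oral suspension dosing; vehicles: mouse 10 mg/kg in OraPlus, dog 0.5 mg/kg in 1% Tween-80/2% HPMC/97% water, cynomolgus monkey 2 mg/kg.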
# [12] = target: Hepatocyte growth factor receptor (Homo sapiens, UniProt P08581); experiment: Inhibition of c-Met
# Hepatocyte growth factor receptor, sequence (P08581 whole entry): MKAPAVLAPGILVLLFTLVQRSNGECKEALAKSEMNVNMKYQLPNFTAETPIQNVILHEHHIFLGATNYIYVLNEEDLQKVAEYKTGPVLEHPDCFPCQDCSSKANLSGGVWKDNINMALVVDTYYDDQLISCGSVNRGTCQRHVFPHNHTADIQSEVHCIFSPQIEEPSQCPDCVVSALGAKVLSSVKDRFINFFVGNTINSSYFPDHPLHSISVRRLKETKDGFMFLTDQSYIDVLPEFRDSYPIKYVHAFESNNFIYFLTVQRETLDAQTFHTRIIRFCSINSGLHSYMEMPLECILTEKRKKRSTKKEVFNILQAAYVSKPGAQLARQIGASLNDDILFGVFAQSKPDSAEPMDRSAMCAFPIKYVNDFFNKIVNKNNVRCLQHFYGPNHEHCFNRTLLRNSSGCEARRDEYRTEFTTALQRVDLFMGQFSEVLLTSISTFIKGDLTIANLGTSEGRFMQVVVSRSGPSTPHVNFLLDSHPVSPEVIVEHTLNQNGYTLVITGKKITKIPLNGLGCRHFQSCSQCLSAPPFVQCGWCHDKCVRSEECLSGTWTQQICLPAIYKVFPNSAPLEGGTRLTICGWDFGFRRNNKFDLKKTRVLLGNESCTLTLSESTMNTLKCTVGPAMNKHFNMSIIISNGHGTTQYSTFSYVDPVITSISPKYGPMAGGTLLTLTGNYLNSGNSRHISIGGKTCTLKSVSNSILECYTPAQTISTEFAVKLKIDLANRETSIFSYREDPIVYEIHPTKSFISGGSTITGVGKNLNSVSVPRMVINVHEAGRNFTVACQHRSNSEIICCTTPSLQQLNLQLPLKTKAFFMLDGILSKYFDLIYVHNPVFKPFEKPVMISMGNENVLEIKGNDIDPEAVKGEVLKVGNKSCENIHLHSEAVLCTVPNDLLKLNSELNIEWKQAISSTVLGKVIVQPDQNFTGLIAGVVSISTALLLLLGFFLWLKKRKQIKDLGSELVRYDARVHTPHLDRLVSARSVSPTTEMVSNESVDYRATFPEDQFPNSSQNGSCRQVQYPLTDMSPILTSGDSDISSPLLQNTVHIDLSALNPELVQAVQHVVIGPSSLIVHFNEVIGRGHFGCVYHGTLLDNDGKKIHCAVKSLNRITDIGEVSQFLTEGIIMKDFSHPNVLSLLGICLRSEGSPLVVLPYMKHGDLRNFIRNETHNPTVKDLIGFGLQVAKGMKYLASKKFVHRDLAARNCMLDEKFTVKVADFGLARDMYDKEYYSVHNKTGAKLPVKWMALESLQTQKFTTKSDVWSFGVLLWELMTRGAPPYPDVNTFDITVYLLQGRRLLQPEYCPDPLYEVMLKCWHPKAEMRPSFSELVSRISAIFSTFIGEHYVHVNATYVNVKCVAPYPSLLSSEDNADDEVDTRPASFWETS
# [13] = Clearance in Sprague-Dawley rat at 0.5 mg/kg, iv; type: ADME, organism-based; set-up: dose 0.5 mg/kg, route intravenous; details: in vivo; how it was run: as §4
# Calu-6 (Homo sapiens) [14] = experiment: Antitumor activity in human Calu6 cell xenografted CD1 nu/nu mouse assessed as inhibition of tumor growth at 20 mg/kg, po qd for 14 days; details: Calu-6, po, 336 h, read-out: TGI
# [15] = Half life in mouse at 10 mg/kg, po; type: ADME, organism-based; set-up: dose 10 mg/kg, route oral; details: in vivo; how it was run: as §2
# Liver microsomes [16] = experiment: Metabolic stability assessed as covalent binding in presence of NADPH and GSH in rat liver microsomes at 10 uM after 1 hr; type: ADME, Microsome; how it was run: as §5
# [17] = Intrinsic clearance in rat liver microsomes at 1 uM; type: ADME, Microsome; details: read-out: Stability
# How it was run: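 Human or rat liver microsomes (0.25 mg protein/mL) with 1 mM NADPH, 2 mM MgCl2 in 50 mM potassium phosphate pH 7.4 at 37 °C; compound 1 µM final. Sampled 0–40 min into acetonitrile, LC-MS/MS; ln % remaining vs time slope gives T1/2; CLint = (0.693/T1/2)/0.25 mg/mL.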
# [18] = Volume of distribution at steady state in dog at 0.5 mg/kg, iv; type: ADME, organism-based, Canis lupus familiaris; set-up: dose 0.5 mg/kg, route intravenous; details: in vivo, read-out: Vdss; how it was run: as §3
# HT-29 = experiment: Antitumor activity in human HT29 cells xenografted CD1 nu/nu mouse assessed as inhibition of tumor growth at 3 mg/kg, po qd for 14 days; type: functional; details: HT-29, 336 h, read-out: TGI
# How it was run: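 Female CD-1 nu/nu mice, 4–8 weeks, implanted sc in hind flank with 1 × 10^7 HT29 (DMEM high glucose, 5% FBS) or Calu-6 (RPMI 1640, 10% FBS) cells; treatment began at 13–14 days (~300 mm3). Methanesulfonate salt given po qd in OraPlus for 14 days; caliper volumes twice weekly; n = 10/group; RMANOVA with Scheffé test.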
# [19] = Clearance in dog at 0.5 mg/kg, iv; type: ADME, organism-based, Canis lupus familiaris; set-up: dose 0.5 mg/kg, route intravenous; details: in vivo; how it was run: as §2
# Mus musculus [20] = experiment: Inhibition of VEGF-induced vascular permeability in HEK293 cells over expressing mouse recombinant VEGF implanted in CD1 nu/nu mouse assessed as Matrigel plug at 30 mg/kg, po after 6 hrs; type: functional, organism-based; set-up: dose 30 mg/kg
# How it was run: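 HEK293 cells transfected with murine VEGF (or empty vector) were suspended in Matrigel and injected sc into the ventral surface of CD-1 nu/nu mice. At 24 h post-implant, a single oral gavage dose was given as an OraPlus suspension (or vehicle). After 6 h, Evans blue dye was quantified in 1 cm2 of skin over the plug. Plasma was sampled at 6 h; n = 5/group.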
# [21] = Half life in cynomolgus monkey at 2 mg/kg, po; type: ADME, organism-based, Macaca fascicularis; set-up: dose 2 mg/kg, route oral; details: in vivo; how it was run: as §2
# Rattus norvegicus = experiment: Inhibition of VEGF-induced angiogenesis in VEGF-soaked disk implanted in Sprague-Dawley rat cornea assessed as number of blood vessels intersecting the midpoint between disk and limbus after 7 days; type: functional; details: 168 h
# [22] = Clearance in mouse at 2 mg/kg, iv; type: ADME, organism-based; set-up: dose 2 mg/kg, route intravenous; details: in vivo; how it was run: as §2
# Calu-6 (Homo sapiens) [23] = experiment: Antitumor activity in human Calu6 cell xenografted CD1 nu/nu mouse assessed as inhibition of tumor growth at 6 mg/kg, po qd for 14 days; details: Calu-6, po, 336 h, read-out: TGI
# Liver microsomes [24] = experiment: Metabolic stability assessed as covalent binding in presence of NADPH in human liver microsomes at 10 uM after 1 hr; type: ADME, Microsome; how it was run: as §5
# [25] = target: Tyrosine-protein kinase Lck (Homo sapiens, UniProt P06239); experiment: Inhibition of Lck
# Tyrosine-protein kinase Lck, sequence (P06239 whole entry): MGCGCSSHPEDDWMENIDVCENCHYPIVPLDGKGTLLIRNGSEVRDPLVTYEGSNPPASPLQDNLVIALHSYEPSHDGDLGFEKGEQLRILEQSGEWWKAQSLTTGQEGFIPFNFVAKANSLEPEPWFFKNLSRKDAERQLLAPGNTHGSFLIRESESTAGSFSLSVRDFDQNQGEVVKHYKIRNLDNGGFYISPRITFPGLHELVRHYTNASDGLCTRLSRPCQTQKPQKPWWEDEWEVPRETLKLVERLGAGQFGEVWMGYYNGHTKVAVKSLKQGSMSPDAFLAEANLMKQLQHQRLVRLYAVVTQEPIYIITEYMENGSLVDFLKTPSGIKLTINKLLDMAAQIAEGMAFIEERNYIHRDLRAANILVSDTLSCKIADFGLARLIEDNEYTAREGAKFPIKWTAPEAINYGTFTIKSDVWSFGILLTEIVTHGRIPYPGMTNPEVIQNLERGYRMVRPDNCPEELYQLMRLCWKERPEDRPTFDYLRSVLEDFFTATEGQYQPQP
# [26] = AUC (0 to 24 hrs) in cynomolgus monkey at 2 mg/kg, po; type: ADME, organism-based, Macaca fascicularis; set-up: time < 24 hr, dose 2 mg/kg, route oral; details: plasma; how it was run: as §2
# Mus musculus [27] = experiment: Cmax in human HT29 cell xenografted CD1 nu/nu mouse at 10 mg/kg, po qd; type: ADME, organism-based, HT-29; set-up: dose 10 mg/kg, route oral; details: in vivo
# [28] = AUC (0 to 24 hrs) in human HT29 cell xenografted CD1 nu/nu mouse at 10 mg/kg, po qd; type: ADME, organism-based, HT-29; set-up: time < 24 hr, dose 10 mg/kg, route oral; details: in vivo
# Aurora kinase B = Aurora kinase B (Homo sapiens, UniProt Q96GD4); experiment: Inhibition of Aurora B
# Aurora kinase B, sequence (Q96GD4 whole entry): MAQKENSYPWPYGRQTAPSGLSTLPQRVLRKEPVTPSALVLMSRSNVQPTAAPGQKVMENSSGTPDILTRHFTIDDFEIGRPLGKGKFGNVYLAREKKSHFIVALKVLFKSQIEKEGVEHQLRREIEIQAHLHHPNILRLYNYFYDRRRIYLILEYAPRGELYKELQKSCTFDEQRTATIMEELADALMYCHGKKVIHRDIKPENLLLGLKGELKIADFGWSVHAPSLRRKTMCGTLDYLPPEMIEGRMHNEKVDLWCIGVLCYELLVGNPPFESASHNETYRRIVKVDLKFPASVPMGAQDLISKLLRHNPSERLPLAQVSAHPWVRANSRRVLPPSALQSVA
# Mus musculus [29] = experiment: Cmax in mouse at 10 mg/kg, po; type: ADME, organism-based; set-up: dose 10 mg/kg, route oral; details: in vivo; how it was run: as §2
# [30] = Tmax in Sprague-Dawley rat at 2 mg/kg, po; type: ADME, organism-based; set-up: dose 2 mg/kg, route oral; details: in vivo; how it was run: as §1
smiles,measurement,setting,value
COc1cc2nccc(Oc3ccc4c(C(N)=O)cccc4c3)c2cc1OC,bioavailability,[1],96%
same,inhibition in vivo at 60 mg/kg,Calu-6 (Homo sapiens) [2],88%
same,fraction unbound,[3],0.008
same,Cmax,[4],50 nM
same,AUC(0-t) at 24 h,[5],1500 ng·h/mL
same,Vd,[6],1.06 L/kg
same,MRT,[7],2.3 h
same,half-life,[8],6 h
same,Activity,[9],Active
same,Stability,Liver microsomes [10],14 pmol/mg/h
same,bioavailability,[11],73%
same,pIC50,[12],5.16
same,clearance,[13],3.73 mL/min/kg
same,inhibition in vivo at 20 mg/kg,Calu-6 (Homo sapiens) [14],85%
same,half-life,[15],5.6 h
same,Stability,Liver microsomes [16],3.2 pmol/mg/h
same,microsomal CLint at 1 µM,[17],32 µL/min/mg
same,Vd,[18],1.86 L/kg
same,inhibition in vivo at 3 mg/kg,HT-29,51%
same,clearance,[19],1.72 mL/min/kg
same,Cp,Mus musculus [20],2.3 µM
same,half-life,[21],13 h
same,ED50,Rattus norvegicus,0.04 mg/kg
same,clearance,[22],42.4 mL/min/kg
same,inhibition in vivo at 6 mg/kg,Calu-6 (Homo sapiens) [23],52%
same,Stability,Liver microsomes [24],36 pmol/mg/h
same,pIC50,[25],6.52
same,AUC(0-t) at 24 h,[26],1360 ng·h/mL
same,Cmax,Mus musculus [27],1300 nM
same,AUC at 24 h,[28],3.9 µM·h
same,pIC50,Aurora kinase B,6.66
same,Cmax,Mus musculus [29],890 ng/mL
same,Tmax,[30],1.6 h
